Source: publication PMC9946004 (Infection and Drug Resistance, 2023)
Converted amounts (≈) assume the structure as drawn.

Columns and labels:
Experiment in all cases: MIC by broth microdilution
Type in all cases: cell-based
Conditions in all cases: Staphylococcus aureus
S. aureus ATCC29213 = tested on: S. aureus ATCC29213
In short: (§1)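 Broth microdilution per CLSI 2018 in Mueller–Hinton broth, in triplicate. Inoculum was 5×10^5 CFU/mL, incubated 20 h at 37 °C. MIC was the lowest concentration with no visible growth. ATCC29213 served as the quality-control strain.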

[1] = tested on: S. aureus 18-W26-14 (MRSA)
In short: as §1

[2] = tested on: S. aureus 18-W27-73 (MRSA)
In short: as §1

Row | MIC (S. aureus ATCC29213) | MIC [1] | MIC [2] | Structure (SMILES)
1 | 2 µg/mL (≈ 5.93 µM) | 4 µg/mL (≈ 11.9 µM) | 2 µg/mL (≈ 5.93 µM) | CC(=O)NC[C@H]1CN(c2ccc(N3CCOCC3)c(F)c2)C(=O)O1 [Linezolid, linezolid]
2 | 1 µg/mL (≈ 0.69 µM) | 2 µg/mL (≈ 1.38 µM) | 1 µg/mL (≈ 0.69 µM) | CN[C@H](CC(C)C)C(=O)N[C@H]1C(=O)N[C@@H](CC(N)=O)C(=O)N[C@H]2C(=O)N[C@H]3C(=O)N[C@H](C(=O)N[C@H](C(=O)O)c4cc(O)cc(O)c4-c4cc3ccc4O)[C@H](O)c3ccc(c(Cl)c3)Oc3cc2cc(c3O[C@@H]2O[C@H](CO)[C@@H](O)[C@H](O)[C@H]2O[C@H]2C[C@](C)(N)[C@H](O)[C@H](C)O2)Oc2ccc(cc2Cl)[C@H]1O [Vancomycin, vancomycin]
